Data reported in ChEMBL document CHEMBL4765418, “Discovery of novel quinazolinone derivatives as potential anti-HBV and anti-HCC agents” (Eur J Med Chem, 2020).

Key:
HepG2 = assay: Antiproliferative activity against human HepG2 cells assessed as inhibition of cell proliferation after 72 hrs by MTT assay; format: functional, cell-based; settings: HepG2, 72 h
Outline: (§1)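 Cells seeded in 96-well plates and grown 24 h to reach exponential growth, then exposed to test compounds in culture medium for 72 h. Viability read by MTT absorbance at 490 nm relative to untreated cells. IC50 is the concentration giving 50% inhibition of proliferation.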

SK-HEP1 = assay: Antiproliferative activity against human SK-HEP1 cells assessed as inhibition of cell proliferation after 72 hrs by MTT assay; format: functional, cell-based; settings: SK-HEP1, 72 h; outline: as §1
Huh-7 = assay: Antiproliferative activity against human Huh-7 cells assessed as inhibition of cell proliferation after 72 hrs by MTT assay; format: functional, cell-based; settings: Huh-7, 72 h; outline: as §1
[1] = Cytotoxicity against human HepG2 2.2.15 cells assessed as reduction in cell viability measured after 72 hrs by MTT assay; format: cell-based
Outline: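 HepG2 2.2.15 cells (HBV-producing; grown in DMEM with 10% FBS, penicillin/streptomycin and 0.38 mg/mL G418) seeded in 96-well plates and grown 24 h, then treated 72 h with compounds. Viability read by MTT absorbance at 490 nm relative to untreated cells. CC50 is the dose causing 50% cell death.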

Hepatitis B virus [2] = assay: Antiviral activity against HBV infected in human HepG2.2.15 cells assessed as inhibition of DNA replication at 0.8 uM supplemented with fresh medium containing compound every 2 days for 6 days by RT-PCR analysis relative to control; format: functional; settings: HepG2 2.2.15, 144 h, time 6 day
Outline: (§2)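 HepG2 2.2.15 cells (2×10^5/well, 24-well) left 24 h to recover from trypsinization, then given fresh medium with compound (single-point screen at 0.8 μM), renewed every 2 days for 6 days. Intracellular HBV DNA extracted and quantified by real-time PCR. IC50 is the dose giving 50% inhibition of DNA replication, taken from dose–response.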

[3] = Selectivity index, ratio of CC50 for human HepG2 2.2.15 cells to IC50 for antiviral activity against HBV infected in human HepG2.2.15 cells assessed as inhibition of DNA replication; format: toxicity, cell-based; settings: read-out: Ratio CC50/IC50
Hepatitis B virus [4] = assay: Antiviral activity against HBV infected in human HepG2.2.15 cells assessed as inhibition of DNA replication supplemented with fresh medium containing compound every 2 days for 6 days by RT-PCR analysis; format: functional, organism-based; settings: HepG2 2.2.15; outline: as §2

| SMILES | IC50 (HepG2) [µM] | IC50 (SK-HEP1) [µM] | IC50 (Huh-7) [µM] | CC50 at 72 h [1] [µM] | inhibition at 0.8 µM (Hepatitis B virus [2]) [%] | selectivity ratio [3] | IC50 (Hepatitis B virus [4]) [µM] |
| --- | --- | --- | --- | --- | --- | --- | --- |
| O=c1[nH]cc(F)c(=O)[nH]1 [FLUOROURACIL] | 8.69 |  |  |  |  |  |  |
| CNC(=O)c1cc(Oc2ccc(NC(=O)Nc3ccc(Cl)c(C(F)(F)F)c3)cc2)ccn1 [SORAFENIB] | 7.67 | 9.64 | 7.92 |  |  |  |  |
| CN(C)CCCOc1ccc2nc(SCc3ccccc3)n(Cc3ccccc3)c(=O)c2c1 | > 20 |  |  | > 10 | 42.8 |  |  |
| COc1ccc(C(C)=O)cc1CSc1nc2ccc(OCCN(C)C)cc2c(=O)n1Cc1ccco1 | 11.3 |  |  | > 10 | 20.7 |  |  |
| COc1ccc(C(C)=O)cc1CSc1nc2ccc(OCCCN(C)C)cc2c(=O)n1Cc1ccco1 | 9.4 |  |  | > 10 | 54.2 | > 12.7 | 0.79 |
| COc1ccccc1CSc1nc2ccc(OCCN(C)C)cc2c(=O)n1Cc1ccccc1 | > 20 |  |  | > 10 | 11.8 |  |  |
